Results on three molecules are retold here after ChEMBL document CHEMBL4130631, “Identification of the Histidine Residue in Vitamin D Receptor That Covalently Binds to Electrophilic Ligands” (J Med Chem, 2018).

Test [1] addresses T1, Vitamin D3 receptor (Rattus norvegicus) (UniProt P13053).
T1 sequence (whole entry): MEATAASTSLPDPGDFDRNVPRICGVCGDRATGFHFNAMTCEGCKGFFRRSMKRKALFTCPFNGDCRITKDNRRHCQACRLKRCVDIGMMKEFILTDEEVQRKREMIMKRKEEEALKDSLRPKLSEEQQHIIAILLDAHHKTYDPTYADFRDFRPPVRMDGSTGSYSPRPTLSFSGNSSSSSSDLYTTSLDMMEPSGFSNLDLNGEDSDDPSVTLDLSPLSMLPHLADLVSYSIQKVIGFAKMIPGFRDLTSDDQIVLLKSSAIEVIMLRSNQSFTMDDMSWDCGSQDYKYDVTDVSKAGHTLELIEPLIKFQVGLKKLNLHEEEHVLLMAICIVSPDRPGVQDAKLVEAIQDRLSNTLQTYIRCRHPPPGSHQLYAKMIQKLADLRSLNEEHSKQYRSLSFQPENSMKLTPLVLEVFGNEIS
Briefly: Covalent binding affinity to rat VDR LBD (116 to 423 residues, 165-211 residues) assessed as time duration for complete covalent bond formation with protein at 5 equivalents by ESI-MS analysis. The essentials: (§1)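 Rat VDR-LBD (residues 116−423, Δ165−211) concentrated in 50 mM ammonium acetate pH 6.5, 10 μM, incubated with 5 equiv ligand at room temperature. Samples sampled over time (up to 6 h, or 24 h), infused at 30 μL/min, analysed by positive-ion ESI-MS, m/z 100−4000. Spectra deconvoluted to unmodified versus ligand-adduct protein mass peaks.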

The target in test [2] is T2, Vitamin D3 receptor (Homo sapiens) (UniProt P11473).
T2 sequence (whole entry): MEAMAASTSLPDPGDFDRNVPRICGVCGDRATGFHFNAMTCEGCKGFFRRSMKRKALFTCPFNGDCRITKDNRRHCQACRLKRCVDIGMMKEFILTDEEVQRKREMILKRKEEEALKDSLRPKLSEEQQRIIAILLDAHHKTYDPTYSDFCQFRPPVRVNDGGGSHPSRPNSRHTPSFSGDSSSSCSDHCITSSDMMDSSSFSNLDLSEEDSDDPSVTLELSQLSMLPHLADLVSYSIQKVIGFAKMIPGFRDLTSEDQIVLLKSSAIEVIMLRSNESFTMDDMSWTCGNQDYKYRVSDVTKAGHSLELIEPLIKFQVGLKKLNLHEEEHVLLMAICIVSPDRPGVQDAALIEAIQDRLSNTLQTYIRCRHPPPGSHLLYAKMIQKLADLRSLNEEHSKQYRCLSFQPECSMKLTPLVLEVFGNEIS
Description: Agonist activity at human full-length VDR expressed in HEK293 cells by osteopontin luciferase reporter gene assay. Format: cell-based. The procedure, abridged:
(§2)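 Dual luciferase reporter in Cos7 or HEK293 cells cotransfected with full-length human VDR plasmid (pCMX-hVDR), reporter carrying three copies of osteopontin VDRE (SPPx3-TK-Luc) and sea pansy luciferase control (pRL-CMV). Activity normalized to 1,25D3 set as 1: 10−8 M in Cos7, 10−9 M in HEK293.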
A general note: A reporter such as luciferase makes a cellular process visible.

The target of test [3] is T2, Vitamin D3 receptor (Homo sapiens). Briefly: Displacement of [3H]-1,25D3 from C-terminal GST-tagged human recombinant VDR LBD expressed in Escherichia coli BL21 (DE3) after 16 hrs by radioligand binding assay relative to 1,25D3. The procedure, abridged:
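Competitive binding against [3H]-1,25D3 using human VDR-LBD expressed as C-terminal GST fusion from pGEX-VDR in E. coli BL21; IC50 derived.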
(In general: Loss of bound radioactivity is the signal in a displacement assay; it reports binding, not function.)

A further test has as its target T3, Vitamin D3 receptor (Homo sapiens, UniProt P11473).
T3 sequence (P11473 whole entry): T2 sequence (whole entry)
Description: Displacement of [3H]-1,25D3 from C-terminal GST-tagged human recombinant VDR LBD expressed in Escherichia coli BL21 (DE3) after 16 hrs by radioligand binding assay.

The target in test [4] is T1, Vitamin D3 receptor (Rattus norvegicus). Description: Irreversible covalent binding affinity to rat VDR LBD (116 to 423 residues, 165-211 residues) at 2 equivalents after 24 hrs followed by compound wash out and subsequent addition of 10 equivalents of 1,25D3 and measured after 24 hrs by ESI-MS analysis. The procedure, abridged: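 Rat VDR-LBD (Δ165−211) incubated with ligand for 24 h; covalent adduct confirmed by ESI-MS, then buffer exchanged to ligand-free buffer and 10 equiv 1,25D3 added. Positive-ion ESI-MS read for retained modified versus exchanged protein peaks.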

Test [5] shares this target. Description: Covalent binding affinity to rat VDR LBD (116 to 423 residues, 165-211 residues) at 5 equivalents by ESI-MS analysis. The essentials: as §1
The target is the same in test [6]. Briefly: Covalent binding affinity to rat VDR LBD (116 to 423 residues, 165-211 residues) assessed as covalently modified protein level at 5 equivalents by ESI-MS analysis. The conditions noted are these: TDE = time-dependent effect. The procedure, abridged:
as §1

For test [7], the target named is T2, Vitamin D3 receptor (Homo sapiens). Description: Agonist activity at human full-length VDR expressed in African green monkey COS7 cells by osteopontin luciferase reporter gene assay. The class given is cell-based. The procedure, abridged: as §2
Test [8] deals with T1, Vitamin D3 receptor (Rattus norvegicus). Briefly: Covalent binding affinity to rat VDR LBD (116 to 423 residues, 165-211 residues) at 2 equivalents after 24 hrs by ESI-MS analysis.
Test [9] has the same target. Briefly: Covalent binding affinity to rat VDR LBD (116 to 423 residues, 165-211 residues) at 5 equivalents after 30 hrs by ESI-MS analysis.

Activity calls are given as the source filed them. The rule behind the calls is not given here.

As usually defined, the IC50 is the point on the concentration scale where inhibition reaches its midpoint. As to `C=CC(=O)CC[C@@H](C)[C@H]1CC[C@H]2/C(=C/C=C3C[C@@H](O)C(=C)[C@H](O)C3)CCC[C@]12C`, in test [1], the TIME was found to be 1.5 h. The outcome in [2], in [4], in test [5], in test [7] and in test [8] was Active. The Ratio IC50 in test [3] was 0.055. The IC50 on Vitamin D3 receptor was found to be 1.1 nM. For the same molecule, the Activity result in [6] was “Tde”.

As to `C=C1[C@H](O)CC(=C/C=C2\CCC[C@]3(C)[C@@H]([C@H](C)CCC(=O)/C=C/C)CC[C@@H]23)C[C@H]1O`, in [1], the TIME stood at 3 h. In addition, the result in test [2], in test [4], in [5], in test [7] and in [8] was Active. In addition, the Ratio IC50 in [3] is 0.034. The IC50 at Vitamin D3 receptor stood at 1.8 nM. Further, in [6], the Activity entry is “Tde”.

Consider `C=C1[C@H](O)CC(=C/C=C2\CCC[C@]3(C)[C@@H]([C@H](C)C(=O)/C=C/C=C/C)CC[C@@H]23)C[C@H]1O`, for which the result in [2], in test [9] and in test [7] was Active. For the same molecule, the Ratio IC50 in test [3] stood at 0.022. Besides, the IC50 on Vitamin D3 receptor amounted to 2.3 nM.
